Source: paper PMC9096626 (RSC Advances, 2022)

How the values were obtained:
[1] = iEDDA cycloaddition kinetics with TCO-OH; conditions: water : DMSO (4 : 1), 37 °C
Procedure, shortened: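 Pseudo-first-order runs at 37 °C used varied TCO-OH concentrations at 10- to 50-fold excess over the tetrazine amino acid. Full spectra (700–200 nm) were followed by time-resolved UV-Vis and fitted as single-step kinetics to give kobs. Second-order rate constants came from the slope of kobs against [TCO-OH].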

[2] = test system: Somatostatin receptor type 2 (SSTR2); conditions: statement in words; cited from earlier work

Molecule	iEDDA cycloaddition rate relative to methyl analogue 4b [1]	affinity for Somatostatin receptor type 2 (SSTR2) [2]
Cl.N[C@@H](Cc1ccc(Oc2nnc(-c3ccccc3)nn2)cc1)C(=O)O [4c]	three times faster than 4b	
Cl.N[C@@H](CC1=CCC(O)(c2nncnn2)C=C1)C(=O)O (stereo partly drawn) [4a]	14 times	
octreotide		high affinity
